For the test, the target named is Human immunodeficiency virus type 1 reverse transcriptase (Human immunodeficiency virus 1) (UniProt Q72547). The test is described as follows: Inhibition of HIV1 RT after 1 hr by ELISA relative to control. Also on record: concentration or dose not given beside the values. As to conditions: concentration not given here. The procedure, abridged:
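RT inhibitors, diluted in lysis buffer, were mixed with reaction mixture and incubated 1 h at 37 °C. Samples were then transferred to microplate modules for 1 h at 37 °C and washed. Anti-DIG-POD (200 mU/ml) was added for 1 h at 37 °C, then washed again. ABTS substrate was developed at 15–25 °C for 10–30 min, and absorbance was read at 405 nm.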

`CNc1ccc(CN2C(=O)/C(=N\n3cnnc3)c3cc(C)ccc32)cc1` gave an inhibition of 0%.

Consider `Cc1ccc2c(c1)/C(=N/n1cnnc1)C(=O)N2CN1CCNCC1`, for which the inhibition turned out to be 90.9%.

On to `Cc1ccc2c(c1)/C(=N/n1cnnc1)C(=O)N2CN(C)C`, for which the inhibition worked out at 69.1%.

In the case of `Cc1ccc2c(c1)/C(=N/n1cnnc1)C(=O)N2CN1CCOCC1`, the inhibition was found to be 84.1%.

Regarding `Cc1ccc2c(c1)/C(=N/n1cnnc1)C(=O)N2CN1CCCCC1`, the inhibition was found to be 89%.

Values taken from ChEMBL document CHEMBL1158558, “Design of potential reverse transcriptase inhibitor containing Isatin nucleus using molecular modeling studies” (Bioorg Med Chem, 2010).
